The results in this text go back to ChEMBL document CHEMBL1143881, “Sulfonamidolactam inhibitors of coagulation factor Xa” (Bioorg Med Chem Lett, 2008).

Series [1] in a line: Selectivity for human factor 10a over factor 7a.
A short description of series [2]: Selectivity for human factor 10a over thrombin.
Series [3] can be described thus: Selectivity for human factor 10a over trypsin.
For another series, the target named is Coagulation factor X (Homo sapiens, UniProt P00742). Nature of the series: Inhibition of human factor 10a. A digest of the protocol:
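Inhibition constant (Ki) measured against purified human factor Xa; each value is the average of two independent experiments (n = 2).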

Series [4] in a line: Clearance in dog. In kind it is ADME, organism-based, Canis lupus familiaris. To be noted: in vivo.
A further series deals with Plasma. The experiment in a line: Anticoagulant efficacy in human citreated plasma assessed as concentration required to double prothrombin time. The series is classed as functional.
The nature of series [5]: Oral bioavailability in dog. To be noted: in vivo. The series is classed as ADME, organism-based, Canis lupus familiaris.
Series [6] in a line: Half life in dog. The series is classed as ADME, organism-based, Canis lupus familiaris. To be noted: in vivo.
Series [7] in a line: Apparent permeability across human Caco-2 cells. In kind it is ADME, cell-based.

The term Ki denotes a dissociation constant, usually derived from enzyme kinetics or from competition with a known ligand. The low end stands for tighter binding, the high end for weaker binding. What is called clearance is the volume of plasma or blood freed of the substance per unit of time. As usually defined, the bioavailability is dose-corrected exposure relative to a reference, in per cent. A lower bioavailability goes with little systemic uptake. For orientation: half-life means the time needed for the level to fall by half in the phase considered. A lower half-life goes with rapid decline. As a reminder, the Papp is the rate of passage across a membrane or cell layer, normalised by area and donor concentration.

Molecules are shown by their SMILES.

Coagulation factor X, sequence (P00742 41-179 limits assumed): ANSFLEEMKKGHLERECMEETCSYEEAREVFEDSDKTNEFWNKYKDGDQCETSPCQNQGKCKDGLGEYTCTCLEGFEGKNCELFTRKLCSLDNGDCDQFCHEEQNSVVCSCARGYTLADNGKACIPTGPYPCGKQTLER
Coagulation factor X, sequence (P00742 235-488 limits assumed): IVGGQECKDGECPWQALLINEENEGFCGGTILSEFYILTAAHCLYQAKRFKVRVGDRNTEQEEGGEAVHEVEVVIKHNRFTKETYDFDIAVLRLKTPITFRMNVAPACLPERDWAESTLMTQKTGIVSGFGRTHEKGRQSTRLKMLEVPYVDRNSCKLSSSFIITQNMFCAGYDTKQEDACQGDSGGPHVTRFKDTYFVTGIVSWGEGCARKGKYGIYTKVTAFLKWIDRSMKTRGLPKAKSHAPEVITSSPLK

Take `COc1ccc(OC2CCCN(c3ccc(-c4ccccc4S(C)(=O)=O)cc3F)C2=O)cc1` (stereo unspecified): the Selectivity ratio in series [1], in series [2] and in series [3] was more than 1000 in each case. Further, the Ki on Coagulation factor X stood at 200 nM.
On to `CN(C)CCN(C)C(=O)CN([C@H]1CCCN(c2ccc(-n3ccccc3=O)cc2F)C1=O)S(=O)(=O)c1ccc2cc(Cl)ccc2c1`, for which the clearance in series [4] is 19.8 mL/min/kg. In addition, in the series on Plasma, the PT was found to be 1.7 µM. The Selectivity ratio in series [2] and in [3] was more than 1000 in each case. The same compound returned a bioavailability in [5] of 4%. This compound showed a half-life in series [6] of 6.45 h. Moreover, the Ki on Coagulation factor X worked out at 0.016 nM.
As for `CNC(=O)CN(C1CCCN(c2ccc(-n3ccccc3=O)cc2F)C1=O)S(=O)(=O)c1cc2ccc(Cl)nc2s1` (stereo unspecified), the Papp in series [7] worked out at 0.1 ×10⁻⁶ cm/s. Also, in the series on Plasma, the PT came to 4.2 µM. The Selectivity ratio in series [2] and in series [3] was more than 1000 in each case. Moreover, the Ki at Coagulation factor X amounted to 0.037 nM.
Consider `COC(=O)CN(C1CCCN(c2ccc(-n3ccccc3=O)cc2)C1=O)S(=O)(=O)c1cc2ccc(Cl)nc2s1` (stereo unspecified), for which the Papp in series [7] came to 3.5 ×10⁻⁶ cm/s. Further, in the series with Plasma, the PT turned out to be 4.4 µM. The Selectivity ratio in series [2] and in series [3] was more than 1000 in each case. The compound also displayed a Ki on Coagulation factor X of 0.043 nM.
`O=C1C(NS(=O)(=O)c2cc3ccc(Cl)nc3s2)CCCN1c1ccc(-n2ccccc2=O)cc1` (stereo unspecified): in series [7], the Papp turned out to be 2 ×10⁻⁶ cm/s. For the same compound, in the series with Plasma, the PT was found to be 15 µM. Further, the Selectivity ratio in series [2] and in [3] was more than 1000 throughout. The same compound yielded a Ki on Coagulation factor X of 0.05 nM.
